Calls of active or inactive are those of the source. The rule behind the calls is not given here.
Columns and labels:
[1] = test system: Human immunodeficiency virus 1; assay: Antiviral activity against HIV1 harboring reverse transcriptase Y188L mutant infected in HEK293T cells transfected with plasmid VSV-G/pNL4-3.luc.R-E- assessed as inhibition of viral replication after 48 hrs by luciferase reporter gene assay; type: functional, organism-based, HEK-293T
Method in brief: (§1)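 VSV-G-pseudotyped single-cycle virus: VSVG plasmid plus env-deficient pNL4-3.luc.R⁻E⁻ vector (wild type or RT-mutant) co-transfected into HEK 293T by calcium phosphate. Medium changed at 16 h, supernatant collected 48 h post-transfection, normalised by p24 ELISA to 0.2 ng p24/mL. HEK 293T targets seeded a day ahead; compound added 15 min before virus. Cells lysed 48 h post-infection, luciferase read. IC50 from dose–infectivity curves.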

[2] = test system: Human immunodeficiency virus 1; assay: Antiviral activity against HIV1 infected in 293T cells assessed as time of 50% failure; type: functional
[3] = test system: Human immunodeficiency virus 1; assay: Antiviral activity against HIV1 harboring reverse transcriptase K103N mutant infected in HEK293T cells transfected with plasmid VSV-G/pNL4-3.luc.R-E- assessed as inhibition of viral replication after 48 hrs by luciferase reporter gene assay; type: functional, organism-based, HEK-293T; method in brief: as §1
[4] = test system: Human immunodeficiency virus 1; assay: Antiviral activity against HIV1 harboring reverse transcriptase Y181C mutant infected in HEK293T cells transfected with plasmid VSV-G/pNL4-3.luc.R-E- assessed as inhibition of viral replication after 48 hrs by luciferase reporter gene assay; type: functional, organism-based, HEK-293T; method in brief: as §1
[5] = test system: Human immunodeficiency virus 1; assay: Antiviral activity against HIV1 harboring reverse transcriptase K103N/G190A double mutant infected in HEK293T cells transfected with plasmid VSV-G/pNL4-3.luc.R-E- assessed as inhibition of viral replication after 48 hrs by luciferase reporter gene assay relative HIV1; type: functional, HEK-293T
[6] = test system: Human immunodeficiency virus 1; assay: Antiviral activity against HIV1 harboring reverse transcriptase K103N/V108I double mutant infected in HEK293T cells transfected with plasmid VSV-G/pNL4-3.luc.R-E- assessed as inhibition of viral replication after 48 hrs by luciferase reporter gene assay; type: functional, organism-based, HEK-293T; method in brief: as §1
[7] = test system: Human immunodeficiency virus 1; assay: Antiviral activity against HIV1 harboring reverse transcriptase Y188L mutant infected in HEK293T cells transfected with plasmid VSV-G/pNL4-3.luc.R-E- assessed as inhibition of viral replication after 48 hrs by luciferase reporter gene assay relative HIV1; type: functional, HEK-293T
[8] = test system: Human immunodeficiency virus 1; assay: Antiviral activity against HIV1 harboring reverse transcriptase K103N/V108I double mutant infected in HEK293T cells transfected with plasmid VSV-G/pNL4-3.luc.R-E- assessed as inhibition of viral replication after 48 hrs by luciferase reporter gene assay relative HIV1; type: functional, HEK-293T
[9] = test system: Human immunodeficiency virus 1; assay: Antiviral activity against HIV1 harboring reverse transcriptase K103N/P225H double mutant infected in HEK293T cells transfected with plasmid VSV-G/pNL4-3.luc.R-E- assessed as inhibition of viral replication after 48 hrs by luciferase reporter gene assay relative HIV1; type: functional, HEK-293T
[10] = test system: Human immunodeficiency virus 1; assay: Antiviral activity against HIV1 harboring reverse transcriptase K103N/P225H double mutant infected in HEK293T cells transfected with plasmid VSV-G/pNL4-3.luc.R-E- assessed as inhibition of viral replication after 48 hrs by luciferase reporter gene assay; type: functional, organism-based, HEK-293T; method in brief: as §1
[11] = test system: Human immunodeficiency virus 1; assay: Antiviral activity against wild type HIV1 infected in HEK293T cells transfected with plasmid VSV-G/pNL4-3.luc.R-E- assessed as inhibition of viral replication after 48 hrs by luciferase reporter gene assay; type: functional, organism-based, HEK-293T; method in brief: as §1
HEK-293T = assay: Cytotoxicity against HEK293T cells at 10 uM after 48 hrs; type: cell-based; conditions: human
Method in brief: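 HEK 293T cells incubated 48 h with compound at final 10 μM under the antiviral culture conditions, without virus. Viability read with a cell proliferation assay kit.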

[12] = test system: Human immunodeficiency virus 1; assay: Antiviral activity against HIV1 harboring reverse transcriptase Y181C mutant infected in HEK293T cells transfected with plasmid VSV-G/pNL4-3.luc.R-E- assessed as inhibition of viral replication after 48 hrs by luciferase reporter gene assay relative HIV1; type: functional, HEK-293T
[13] = test system: Human immunodeficiency virus 1; assay: Antiviral activity against HIV1 harboring reverse transcriptase K103N mutant infected in HEK293T cells transfected with plasmid VSV-G/pNL4-3.luc.R-E- assessed as inhibition of viral replication after 48 hrs by luciferase reporter gene assay relative HIV1; type: functional, HEK-293T
[14] = Retention time of the compound by HPLC analysis; type: physicochemical
[15] = test system: Human immunodeficiency virus 1; assay: Antiviral activity against HIV1 harboring reverse transcriptase […]/K103N double mutant infected in HEK293T cells transfected with plasmid VSV-G/pNL4-3.luc.R-E- assessed as inhibition of viral replication after 48 hrs by luciferase reporter gene assay; type: functional, organism-based, HEK-293T; method in brief: as §1
[16] = test system: Human immunodeficiency virus 1; assay: Antiviral activity against HIV1 harboring reverse transcriptase K103N/G190A double mutant infected in HEK293T cells transfected with plasmid VSV-G/pNL4-3.luc.R-E- assessed as inhibition of viral replication after 48 hrs by luciferase reporter gene assay; type: functional, organism-based, HEK-293T; method in brief: as §1
[17] = test system: Human immunodeficiency virus 1; assay: Antiviral activity against HIV1 harboring reverse transcriptase […]/K103N double mutant infected in HEK293T cells transfected with plasmid VSV-G/pNL4-3.luc.R-E- assessed as inhibition of viral replication after 48 hrs by luciferase reporter gene assay relative HIV1; type: functional, HEK-293T
[18] = test system: Human immunodeficiency virus 1; assay: Antiviral activity against HIV1 at 10 uM; type: functional, organism-based
[19] = Human immunodeficiency virus 1, HEK-293T, 48 h
[20] = Human immunodeficiency virus 1, HEK-293T, 48 h, read-out: IC50

**Q.** With `COc1ccc(CNc2nc(-c3ccccc3F)c(Cc3ccccc3)s2)cc1` as the molecule, how does the IC50 [1, 19] read?
**A.** Its IC50 is over 10 µM.

**Q.** What about the Time [2] of the same molecule?
**A.** Its Time is 8.6 h.

**Q.** And the IC50 [3, 19]?
**A.** Its IC50 is 0.54 µM.

**Q.** And the IC50 [4, 19]?
**A.** Its IC50 is 1.26 µM.

**Q.** What about the “fold change (FC)” value [5] of the same molecule?
**A.** Its value is 2.6.

**Q.** And the IC50 [6, 19]?
**A.** The IC50 was 4.73 µM.

**Q.** And the “fold change (FC)” value [7]?
**A.** The value was over 161.

**Q.** And the “fold change (FC)” value [8]?
**A.** The value was 76.3.

**Q.** And the “fold change (FC)” value [9]?
**A.** Its value is 77.6.

**Q.** And the IC50 [10, 19]?
**A.** Its IC50 is 4.81 µM.

**Q.** What about the IC50 [11, 20] of the same molecule?
**A.** The IC50 was 0.062 µM.

**Q.** What about the Activity (HEK-293T) of the same molecule?
**A.** The Activity was “Non-toxic”.

**Q.** What about the “fold change (FC)” value [12] of the same molecule?
**A.** Its value is 20.3.

**Q.** And the “fold change (FC)” value [13]?
**A.** The value was 8.7.

**Q.** What about the Retention_time [14] of the same molecule?
**A.** Its Retention_time is 24.29 min.

**Q.** And the IC50 [15, 19]?
**A.** The IC50 was 5.24 µM.

**Q.** And the IC50 [16, 19]?
**A.** The IC50 was 0.16 µM.

**Q.** What about the “fold change (FC)” value [17] of the same molecule?
**A.** Its value is 84.5.

**Q.** Which results are given for `O=C1Nc2ccc(Cl)cc2[C@@](C#CC2CC2)(C(F)(F)F)O1` [EFAVIRENZ]?
**A.** IC50 ([1]; hek-293t): 0.48 µM; Time [2]: 8.8 h; IC50 ([3]; hek-293t): 0.0588 µM; IC50 ([4]; hek-293t): 0.00565 µM; fold change (FC) [5]: 538; IC50 ([6]; hek-293t): 0.083 µM; fold change (FC) [7]: 461.5; fold change (FC) [8]: 79.8; fold change (FC) [9]: 154; IC50 ([10]; hek-293t): 0.16 µM; IC50 [11, 20]: 0.00084 µM; Activity (HEK-293T): Non-toxic; fold change (FC) [12]: 5.4; fold change (FC) [13]: 56; IC50 ([15]; hek-293t): 2.49 µM; IC50 ([16]; hek-293t): 0.056 µM; fold change (FC) [17]: 2394

**Q.** Which results are given for `Cc1ccnc2c1NC(=O)c1cccnc1N2C1CC1` [NEVIRAPINE]?
**A.** IC50 [1, 19]: > 10 µM; Time [2]: 8.3 h; IC50 ([3]; hek-293t): 16.1 µM; IC50 ([4]; hek-293t): 66.7 µM; fold change (FC) [5]: >322; IC50 ([6]; hek-293t): 2.8 µM; fold change (FC) [7]: >322; fold change (FC) [8]: 90; fold change (FC) [9]: 177; IC50 ([10]; hek-293t): 5.48 µM; IC50 [11, 20]: 0.031 µM; Activity (HEK-293T): Non-toxic; fold change (FC) [12]: 2152; fold change (FC) [13]: 519; IC50 [15, 19]: 5 µM; IC50 [16, 19]: > 10 µM; fold change (FC) [17]: 161

**Q.** With `COc1ccc(-c2nc(N(C)C)sc2Cc2ccccc2)cc1` as the molecule, how does the inhibition [18] read?
**A.** The inhibition was “inactive”.

**Q.** What about the IC50 ([11]; hek-293t) of the same molecule?
**A.** The IC50 was “Not Active”.

**Q.** What about the Activity (HEK-293T) of the same molecule?
**A.** The Activity was “Non-toxic”.

**Q.** And the Retention_time [14]?
**A.** The Retention_time was 35.28 min.

**Q.** With `COc1ccc(CNc2nc(-c3ccccc3Cl)c(Cc3ccccc3)s2)cc1` as the molecule, how does the IC50 [1, 19] read?
**A.** The IC50 was over 10 µM.

**Q.** And the Time [2]?
**A.** The Time was 9 h.

**Q.** And the IC50 [3, 19]?
**A.** Its IC50 is 0.24 µM.

**Q.** And the IC50 [4, 19]?
**A.** The IC50 was 0.79 µM.

**Q.** What about the “fold change (FC)” value [5] of the same molecule?
**A.** Its value is 90.9.

**Q.** What about the IC50 [6, 19] of the same molecule?
**A.** Its IC50 is 0.82 µM.

**Q.** And the “fold change (FC)” value [7]?
**A.** Its value is over 217.

**Q.** And the “fold change (FC)” value [8]?
**A.** The value was 17.8.

**Q.** And the “fold change (FC)” value [9]?
**A.** Its value is 17.

**Q.** And the IC50 [10, 19]?
**A.** Its IC50 is 0.78 µM.

**Q.** And the IC50 [11, 20]?
**A.** Its IC50 is 0.046 µM.

**Q.** What about the Activity (HEK-293T) of the same molecule?
**A.** The Activity was “Non-toxic”.

**Q.** And the “fold change (FC)” value [12]?
**A.** The value was 17.2.

**Q.** And the “fold change (FC)” value [13]?
**A.** The value was 5.2.

**Q.** What about the Retention_time [14] of the same molecule?
**A.** Its Retention_time is 26.43 min.

**Q.** And the IC50 [15, 19]?
**A.** The IC50 was 5.11 µM.

**Q.** And the IC50 [16, 19]?
**A.** The IC50 was 4.18 µM.

**Q.** What about the “fold change (FC)” value [17] of the same molecule?
**A.** Its value is 111.

**Q.** With `COc1ccc(CNc2nc(-c3ccc(F)cc3F)c(Cc3ccccc3)s2)cc1` as the molecule, how does the IC50 [1, 19] read?
**A.** The IC50 was over 10 µM.

**Q.** What about the Time [2] of the same molecule?
**A.** The Time was 8.6 h.

**Q.** What about the IC50 [3, 19] of the same molecule?
**A.** The IC50 was 0.41 µM.

**Q.** What about the IC50 [4, 19] of the same molecule?
**A.** Its IC50 is 1.46 µM.

**Q.** And the “fold change (FC)” value [5]?
**A.** The value was 6.3.

**Q.** What about the IC50 [6, 19] of the same molecule?
**A.** The IC50 was 1.84 µM.

**Q.** What about the “fold change (FC)” value [7] of the same molecule?
**A.** Its value is over 156.

**Q.** What about the “fold change (FC)” value [8] of the same molecule?
**A.** Its value is 28.8.

**Q.** And the “fold change (FC)” value [9]?
**A.** The value was 56.1.

**Q.** What about the IC50 [10, 19] of the same molecule?
**A.** The IC50 was 3.59 µM.

**Q.** And the IC50 [11, 20]?
**A.** Its IC50 is 0.064 µM.

**Q.** What about the Activity (HEK-293T) of the same molecule?
**A.** The Activity was “Non-toxic”.

**Q.** What about the “fold change (FC)” value [12] of the same molecule?
**A.** Its value is 22.8.

**Q.** What about the “fold change (FC)” value [13] of the same molecule?
**A.** Its value is 6.4.

**Q.** What about the Retention_time [14] of the same molecule?
**A.** The Retention_time was 17.37 min.

**Q.** What about the IC50 [15, 19] of the same molecule?
**A.** Its IC50 is 5.36 µM.

**Q.** What about the IC50 [16, 19] of the same molecule?
**A.** Its IC50 is 0.4 µM.

**Q.** And the “fold change (FC)” value [17]?
**A.** Its value is 83.8.

Reference: ChEMBL document CHEMBL3351628, “2,4,5-Trisubstituted thiazole derivatives: a novel and potent class of non-nucleoside inhibitors of wild type and mutant HIV-1 reverse transcriptase” (Eur J Med Chem, 2014)
